Assay results published in ChEMBL document CHEMBL1125040, “Reversible inhibitors of the gastric (H+/K+)-ATPase. 1. 1-Aryl-4-methylpyrrolo[3,2-c]quinolines as conformationally restrained analogues of 4-(arylamino)quinolines” (J Med Chem, 1990).

Columns and labels:
Sus scrofa = organism: Sus scrofa; assay: In vitro inhibition of [14C]-aminopyrine accumulation was determined in gastric vesicles of pig with outside vesicle pH 7; conditions: Stomach
Rattus norvegicus [1] = assay: In vivo inhibition of rat gastric secretion was determined at a dose of 10 uM/kg; type: functional, Stomach
Summary of the method: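 Pentagastrin-stimulated lumen-perfused rats given a single iv bolus of 10 μmol/kg. Acid output measured in the gastric perfusate. Percent inhibition taken at peak inhibition relative to the secretory plateau immediately before dosing; mean of four rats ± SEM.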

Rattus norvegicus [2] = assay: In vivo antisecretory activity was determined for inhibition of gastric secretion in rat; rats died at doses giving less than 50% inhibition; type: organism-based, Stomach
[3] = pKa value was determined; type: physicochemical
Rattus norvegicus [4] = assay: In vivo antisecretory activity was determined for inhibition of gastric secretion in rat; type: functional; conditions: Stomach
Summary of the method: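 Lumen-perfused rat stimulated with pentagastrin; compound given as iv bolus; acid output measured in gastric perfusate. Percent inhibition taken at peak inhibition versus secretory plateau just before dosing.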

SMILES | IC50 (Sus scrofa) [µM] | pKa [3] | Inhibition (Rattus norvegicus [1]) [%] | ED50 (Rattus norvegicus [2]) | ED50 (Rattus norvegicus [4]) [µmol/kg]
COc1ccccc1N1CCc2c(C)nc3c(OC)cccc3c21 | 0.23 |  |  | Toxic | 
Cc1cccc(C)c1N1CCc2c(C)nc3ccccc3c21 |  |  | 18 |  | 
COc1cccc2c3c(c(C)nc12)CCN3c1ccccc1 | 0.084 |  | 17 | Toxic | 
COc1cccc2c3c(c(C)nc12)CCN3Cc1ccccc1 | 1.6 |  | 0 | Toxic | 
COc1ccc(N2CCc3c(C)nc4c(OC)cccc4c32)c(C)c1 |  |  | 45 |  | 
Cc1ccccc1N1CCc2c(C)nc3c(F)cccc3c21 |  |  | 26 |  | 
Cc1cc(O)ccc1N1CCc2c(C)nc3ccccc3c21 |  |  | 41 |  | 
Cc1ccccc1N1CCc2c1c1ccccc1[n+]([O-])c2C |  |  | 40 |  | 
COc1ccc2[nH]c([S+]([O-])Cc3ncc(C)c(OC)c3C)nc2c1 (centres undefined) [OMEPRAZOLE] |  |  |  |  | 0.45

Continued, in another order:

IC50 (Sus scrofa) [µM] | pKa [3] | SMILES | Inhibition (Rattus norvegicus [1]) [%] | ED50 (Rattus norvegicus [2]) | ED50 (Rattus norvegicus [4]) [µmol/kg]
0.11 |  | COc1cccc2c3c(cnc12)CCCN3c1ccccc1C | 21 |  | 
0.036 | 9.5 | COc1cccc2c3c(c(C)nc12)CCN3c1ccccc1C |  |  | 19.8
0.061 |  | Cc1ccccc1N1CCc2c(C)nc3c(O)cccc3c21 | 23 |  | 
0.034 | 7.4 | COc1cccc2c1nc(C)c1ccn(-c3ccccc3C)c12 | 48 |  | 7.1
0.028 |  | Cc1ccccc1N1CCc2c(C)nc3ccccc3c21 | 42 |  | 
> 30 |  | Cc1ccccc1-n1c(S)nc2cnc3ccccc3c21 |  |  | 
2.4 |  | COc1cccc2c3c(c(C)[n+](C)c12)CCN3c1ccccc1C |  |  | 
0.028 |  | Cc1ccccc1N1CCc2c(C)nc3c(C)cccc3c21 | 43 |  | 
2.23 |  | Cc1ccccc1-n1cnc2cnc3ccccc3c21 |  |  | 
0.026 |  | COc1ccc(N2CCc3c(C)nc4ccccc4c32)c(C)c1 | 51 |  | 
> 30 |  | Cc1ccccc1-n1nnc2cnc3ccccc3c21 |  |  | 
0.013 |  | Cc1nc2c(OCc3ccccc3)cccn2c1CC#N |  |  | 0.31
0.037 |  | CCOC(=O)c1cnc2c(OC)cccc2c1Nc1ccccc1C |  |  | 8.2
